According to ChEMBL document CHEMBL3621054, “A new class of hybrid anticancer agents inspired by the synergistic effects of curcumin and genistein: Design, synthesis, and anti-proliferative evaluation” (Bioorg Med Chem Lett, 2015):

What was measured:
Type in all cases: functional, cell-based
[1] = tested on: LNCaP; test: Cytotoxicity against human androgen-dependent LNCAP cells assessed as inhibition of cell viability after 3 days by WST-1 cell proliferation assay; details: 72 h
Procedure, shortened: (§1)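 Human prostate cancer cells (LNCaP androgen-dependent; PC-3 and DU145 androgen-independent) were exposed to drug for 3 days, and viability was read by WST-1 proliferation assay. IC50 was taken as the drug concentration giving 50% inhibition of cell viability, reported as mean ± standard error of the mean.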

[2] = tested on: PC-3; test: Cytotoxicity against human androgen-independent PC3 cells assessed as cell cell viability after 3 days by WST-1 cell proliferation assay; details: PC-3, 72 h; procedure, shortened: as §1
[3] = tested on: DU-145; test: Cytotoxicity against human androgen-independent DU145 cells assessed as inhibition of cell viability after 3 days by WST-1 cell proliferation assay; details: DU-145, 72 h; procedure, shortened: as §1

Row | SMILES | IC50 [1] [µM] | IC50 [2] [µM] | IC50 [3] [µM]
1 | CCC(CC)n1ccnc1/C=C/C(=O)/C=C/c1coc2ccccc2c1=O | 2.8 | 2.9 | 5.2
2 | Cn1ccnc1/C=C/C(=O)/C=C/c1coc2ccccc2c1=O | 2.3 | 2.8 | 4.5
3 | COc1cc(/C=C/C(=O)CC(=O)/C=C/c2ccc(O)c(OC)c2)ccc1O [CURCUMIN] | 12.1 |  | 
4 | CCC(C)n1ccnc1/C=C/C(=O)/C=C/c1coc2ccccc2c1=O (configuration not stated) | 1.3 | 1.8 | 3.3
5 | CCCCn1ccnc1/C=C/C(=O)/C=C/c1coc2ccccc2c1=O | 2 | 2 | 4.3
6 | CCCC(C)n1ccnc1/C=C/C(=O)/C=C/c1coc2ccccc2c1=O (configuration not stated) | 3.9 | 3.2 | 1.4
7 | CC(C)n1ccnc1/C=C/C(=O)/C=C/c1coc2ccccc2c1=O | 1.2 | 2.3 | 3.3
8 | CC(C)CCn1ccnc1/C=C/C(=O)/C=C/c1coc2ccccc2c1=O | 4 | 3.6 | 5.8
9 | O=c1c(O)c(-c2ccc(O)c(O)c2)oc2cc(O)cc(O)c12 [QUERCETIN] | 45.5 | > 100 | > 100
10 | CCCCCn1ccnc1/C=C/C(=O)/C=C/c1coc2ccccc2c1=O | 1.8 | 2.1 | 2.7
11 | CCn1ccnc1/C=C/C(=O)/C=C/c1coc2ccccc2c1=O | 1 | 1.8 | 3
12 | O=c1c(-c2ccc(O)cc2)coc2cc(O)cc(O)c12 [GENISTEIN] | 37.4 | 68.6 | > 100
13 | CCCn1ccnc1/C=C/C(=O)/C=C/c1coc2ccccc2c1=O | 2.1 | 2.4 | 4.6
